Here are results for 7 compounds from ChEMBL document CHEMBL1158098, “Crassolides A-F, cembranoids with a trans-fused lactone from the soft coral Sarcophyton crassocaule” (J Nat Prod, 2006).

Holding throughout (format): functional, cell-based
A short description of test [1]: Cytotoxicity against human Hep G2 cells by MTT colorimetric method. Particulars: HepG2. The procedure, abridged: (§1)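 Human cancer cell lines were obtained from ATCC. Cytotoxicity was measured by the MTT [3-(4,5-dimethylthiazol-2-yl)-2,5-diphenyltetrazolium bromide] colorimetric method.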
The test system of the next test is MCF7. Put plainly: Cytotoxicity against human MCF7 cells by MTT colorimetric method. A digest of the protocol:
as §1
On the technique in general: Formazan colour is commonly taken as a measure of viable cells.

Another test concerns MDA-MB-231. Put plainly: Cytotoxicity against human MDA-MB-231 cells by MTT colorimetric method. A digest of the protocol:
as §1

The test system of the next test is A549. Put plainly: Cytotoxicity against human A549 cells by MTT colorimetric method. The procedure, abridged:
as §1

Converted amounts (≈) assume the structure as drawn.

Turning to `C=C1C(=O)O[C@H]2C/C(C)=C/CC/C(C)=C/CC[C@@](C)(O)[C@@H](OC(C)=O)C[C@H]12` [CRASSOCOLIDE C], the IC50 (in test [1]; in the test on MCF7; with MDA-MB-231; in the test on A549) was over 30 µg/mL in each case.

Turning to `COc1cccc2c1C(=O)c1c(O)c3c(c(O)c1C2=O)C[C@@](O)(C(=O)CO)C[C@@H]3O[C@H]1C[C@H](N)[C@H](O)[C@H](C)O1` [DOXORUBICIN], the IC50 – broadly, the concentration that inhibits the measured activity by half – in test [1] turned out to be 0.2 µg/mL (≈ 0.368 µM); in the test with MCF7 it was 0.3 µg/mL (≈ 0.552 µM); in the test on MDA-MB-231 it was 0.1 µg/mL (≈ 0.184 µM).

`C=C1C(=O)O[C@H]2C[C@]3(C)O[C@H]3CC/C(C)=C/CC/C(C)=C/C[C@H]12` [LOBOPHYTOLIDE]: the IC50 in test [1] was determined as 6.3 µg/mL (≈ 19.9 µM); with MCF7, 2.3 µg/mL (≈ 7.27 µM); with MDA-MB-231, 2 µg/mL (≈ 6.32 µM); with A549 it was 2.1 µg/mL (≈ 6.64 µM).

On to `C=C1C(=O)O[C@H]2C[C@@]3(C)O[C@@H]3CC/C(C)=C/C[C@@H](OC(C)=O)/C(C)=C/C[C@H]12` [CRASSOCOLIDE F], for which the IC50 in test [1] amounted to 2.1 µg/mL (≈ 5.61 µM); in the test on MCF7 it was 7.4 µg/mL (≈ 19.8 µM); in the test on MDA-MB-231, 8.8 µg/mL (≈ 23.5 µM); in the test with A549 it was 3.2 µg/mL (≈ 8.55 µM).

Take `C=C1C(=O)O[C@@H]2[C@@H]1C[C@H](O)[C@](C)(O)CC/C=C(\C)CC/C=C(\C)[C@@H]2OC(C)=O` [CRASSOLIDE A]: the IC50 was 3.1 µg/mL (≈ 7.9 µM) in test [1], 8.9 µg/mL (≈ 22.7 µM) in the test with MCF7, 8.6 µg/mL (≈ 21.9 µM) in the test with MDA-MB-231 and 11.9 µg/mL (≈ 30.3 µM) in the test on A549.

On to `C=C1C(=O)O[C@H]2C/C(C)=C/CC/C(C)=C/CC[C@@](C)(O)[C@@H](O)C[C@H]12` [CRASSOCOLIDE D], for which the IC50 in test [1] is over 30 µg/mL; in the test with MCF7 it was 15.3 µg/mL (≈ 45.7 µM); in the test with MDA-MB-231 it was over 30 µg/mL; with A549, 12.5 µg/mL (≈ 37.4 µM).

As for `C=C1C(=O)O[C@@H]2[C@@H]1C[C@H](OC(C)=O)[C@](C)(O)CC/C=C(\C)CC/C=C(\C)[C@@H]2OC(C)=O` [CRASSOCOLIDE B], the IC50 in test [1] is 13.1 µg/mL (≈ 30.1 µM); in the test on MCF7, 10.3 µg/mL (≈ 23.7 µM); in the test on MDA-MB-231, over 30 µg/mL; in the test on A549, 12.1 µg/mL (≈ 27.8 µM).
